Data published in ChEMBL document CHEMBL2434860, “Nitroreductase-activated nitric oxide (NO) prodrugs” (Bioorg Med Chem Lett, 2013).

Tests used:
DLD-1 [1] = experiment: Antiproliferative activity against human DLD1 cells assessed as cell viability at 75 uM after 72 hrs by MTT assay in presence of Escherichia coli NTR and NADPH relative to control; format: functional; settings: DLD-1, 72 h, read-out: Activity
Outline: (§1)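 DLD-1 human colon adenocarcinoma cells seeded at 3 × […] cells/well overnight in complete RPMI 1640. Treated with compound from DMSO stock (1% DMSO final), with or without E. coli nitroreductase (6 mg/2 mL DPBS stock) and NADPH (0.5 mM stock in DPBS). Incubated 72 h at 37 °C. MTT added for 4 h, formazan dissolved in DMSO, absorbance read at 570 nm for viability.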

DLD-1 [2] = experiment: Antiproliferative activity against human DLD1 cells assessed as cell viability at 75 uM after 72 hrs by MTT assay in absence of Escherichia coli NTR and presence of NADPH; format: functional; settings: DLD-1, 72 h, read-out: Activity; outline: as §1
[3] = Stability of the compound in phosphate buffer at pH 7.0 assessed as nitric oxide release at 50 uM after 1 hr by chemiluminescence assay in absence of Escherichia coli NTR and presence of NADPH; format: physicochemical; settings: pH 7, 1 h
Outline: (§2)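 Compound at 50 µM was incubated at 37 °C in pH 7.0 phosphate buffer with NADPH, with or without E. coli nitroreductase. After 1 h, an aliquot was injected into a chemiluminescence NO analyser (argon carrier) whose reservoir held NaI/acetic acid, so nitrite was also counted as NO. The signal was calibrated against NaNO2 standards. Values are averages of two independent runs.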

[4] = Prodrug conversion in phosphate buffer at pH 7.0 assessed as Escherichia coli NTR-mediated decomposition measuring nitric oxide release at 50 uM after 1 hr by chemiluminescence assay in presence of NADPH; format: physicochemical; settings: pH 7, 1 h; outline: as §2
[5] = Prodrug conversion in phosphate buffer at pH 7.0 assessed as Escherichia coli NTR-mediated decomposition measuring compound remaining at 50 uM after 1 hr by HPLC analysis in presence of NADPH; format: physicochemical; settings: pH 7, 1 h
Outline: (§3)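 Compound at 50 µM (from a 10 mM DMSO stock) was stirred at 37 °C in pH 7.0 phosphate buffer with NADPH, with or without E. coli nitroreductase; the blank had no enzyme. After 1 h, an aliquot was analysed by reverse-phase C-18 HPLC (70% MeCN:H2O, 1 mL/min) for compound remaining. Values are averages of two independent runs.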

[6] = Stability of the compound in phosphate buffer at pH 7.0 assessed as compound remaining at 50 uM after 1 hr by HPLC analysis in absence of Escherichia coli NTR and presence of NADPH; format: physicochemical; settings: pH 7, 1 h; outline: as §3
[7] = Half life in aqueous buffer assessed as nitric oxide release at pH 7.4; format: physicochemical
HeLa [8] = experiment: Cytotoxicity against human HeLa cells assessed as cell viability at 25 uM after 72 hrs by MTT assay in presence of Escherichia coli NTR and NADPH (reference value: 67.2%); format: functional; settings: read-out: Activity
HeLa [9] = experiment: Cytotoxicity against human HeLa cells assessed as cell viability at 10 uM after 72 hrs by MTT assay in presence of Escherichia coli NTR and NADPH (reference value: 67.2%); format: functional; settings: read-out: Activity
HeLa [10] = experiment: Cytotoxicity against human HeLa cells assessed as cell viability at 1 uM after 72 hrs by MTT assay in presence of Escherichia coli NTR and NADPH (reference value: 67.2%); format: functional; settings: read-out: Activity
HeLa [11] = experiment: Cytotoxicity against human HeLa cells assessed as cell viability at 25 uM after 72 hrs by MTT assay in absence of Escherichia coli NTR and NADPH (reference value: 88.2%); format: functional; settings: read-out: Activity
HeLa [12] = experiment: Cytotoxicity against human HeLa cells assessed as cell viability at 1 uM after 72 hrs by MTT assay in absence of Escherichia coli NTR and NADPH (reference value: 88.2%); format: functional; settings: read-out: Activity
HeLa [13] = experiment: Cytotoxicity against human HeLa cells assessed as cell viability at 10 uM after 72 hrs by MTT assay in absence of Escherichia coli NTR and NADPH (reference value: 88.2%); format: functional; settings: read-out: Activity
DLD-1 [14] = experiment: Antiproliferative activity against human DLD1 cells assessed as cell viability at 10 uM after 72 hrs by MTT assay in presence of Escherichia coli NTR and NADPH (reference value: 86.3%); format: functional; settings: DLD-1, 72 h, read-out: Activity; outline: as §1
DLD-1 [15] = experiment: Antiproliferative activity against human DLD1 cells assessed as cell viability at 1 uM after 72 hrs by MTT assay in presence of Escherichia coli NTR and NADPH (reference value: 86.3%); format: functional; settings: DLD-1, 72 h, read-out: Activity; outline: as §1
DLD-1 [16] = experiment: Antiproliferative activity against human DLD1 cells assessed as cell viability at 25 uM after 72 hrs by MTT assay in absence of Escherichia coli NTR and presence of NADPH (reference value: 74.8%); format: functional; settings: DLD-1, 72 h, read-out: Activity; outline: as §1
DLD-1 [17] = experiment: Antiproliferative activity against human DLD1 cells assessed as cell viability at 10 uM after 72 hrs by MTT assay in absence of Escherichia coli NTR and presence of NADPH (reference value: 74.8%); format: functional; settings: DLD-1, 72 h, read-out: Activity; outline: as §1
DLD-1 [18] = experiment: Antiproliferative activity against human DLD1 cells assessed as cell viability at 1 uM after 72 hrs by MTT assay in absence of Escherichia coli NTR and presence of NADPH (reference value: 74.8%); format: functional; settings: DLD-1, 72 h, read-out: Activity; outline: as §1
[19] = Prodrug conversion in phosphate buffer at pH 6.5 assessed as Escherichia coli NTR-mediated decomposition measuring nitric oxide release at 50 uM after 5 mins; format: physicochemical; settings: pH 6.5, 5 min
Outline: (§4)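 Compound at 50 µM was reacted with E. coli nitroreductase and NADPH in phosphate buffer at pH 6.5 or at pH 7.4 (PBS), stirred at 37 °C. Aliquots were injected at set time points into a chemiluminescence NO analyser with an NaI/acetic acid reservoir, which also converts nitrite to NO. The signal was calibrated with NaNO2 standards.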

[20] = Prodrug conversion in phosphate buffer at pH 7.4 assessed as Escherichia coli NTR-mediated decomposition measuring nitric oxide release at 50 uM after 5 mins; format: physicochemical; settings: pH 7.4, 5 min; outline: as §4
HeLa [21] = experiment: Cytotoxicity against human HeLa cells assessed as cell viability after 72 hrs by MTT assay in presence of Escherichia coli NTR and NADPH; format: functional, cell-based
DLD-1 [22] = experiment: Antiproliferative activity against human DLD1 cells assessed as cell viability at 25 uM after 72 hrs by MTT assay in presence of Escherichia coli NTR and NADPH (reference value: 86.3%); format: functional; settings: DLD-1, 72 h, read-out: Activity; outline: as §1
DLD-1 [23] = experiment: Antiproliferative activity against human DLD1 cells assessed as cell viability at 100 uM after 72 hrs by MTT assay in presence of Escherichia coli NTR and NADPH (reference value: 107.4%); format: functional; settings: DLD-1, 72 h, read-out: Activity; outline: as §1
DLD-1 [24] = experiment: Antiproliferative activity against human DLD1 cells assessed as cell viability at 50 uM after 72 hrs by MTT assay in presence of Escherichia coli NTR and NADPH (reference value: 107.4%); format: functional; settings: DLD-1, 72 h, read-out: Activity; outline: as §1
DLD-1 [25] = experiment: Antiproliferative activity against human DLD1 cells assessed as cell viability at 100 uM after 72 hrs by MTT assay in absence of Escherichia coli NTR and NADPH (reference value: 107.4%); format: functional; settings: DLD-1, 72 h, read-out: Activity; outline: as §1
DLD-1 [26] = experiment: Antiproliferative activity against human DLD1 cells assessed as cell viability at 50 uM after 72 hrs by MTT assay in absence of Escherichia coli NTR and NADPH (reference value: 107.4%); format: functional; settings: DLD-1, 72 h, read-out: Activity; outline: as §1
DLD-1 [27] = experiment: Antiproliferative activity against human DLD1 cells assessed as cell viability at 25 uM after 72 hrs by MTT assay in absence of Escherichia coli NTR and NADPH (reference value: 107.4%); format: functional; settings: DLD-1, 72 h, read-out: Activity; outline: as §1
DLD-1 [28] = experiment: Cytotoxicity against human DLD1 cells assessed as cell viability at 25 uM after 72 hrs by MTT assay in presence of Escherichia coli NTR and NADPH (reference value: 107.4%); format: functional; settings: DLD-1, 72 h, read-out: Activity; outline: as §1

Structure (SMILES) | Stability [3] | Drug metabolism [4] [µM] | Stability [5] [%] | Stability [6] | t1/2 [7] [s] | viability at 75 µM (DLD-1 [1]) [%] | viability at 75 µM (DLD-1 [2]) [%] | further results
O=[N+]([O-])c1ccc(CO/N=[N+](\[O-])N2CCCC2)cc1 | Stable | 18.3 | 28 | Stable |  | 48.5 | 68.6 | 
CC1CCCCN1/[N+]([O-])=N/OCc1ccc([N+](=O)[O-])cc1 (configuration not stated) | Stable | 19.7 | 31 | Stable |  | 10.2 | 53 | viability at 25 µM (HeLa [8]): 6.9%; viability at 10 µM (HeLa [9]): 31.1%; viability at 1 µM (HeLa [10]): 56.6%; viability at 25 µM (HeLa [11]): 24.6%; viability at 1 µM (HeLa [12]): 76.9%; viability at 10 µM (HeLa [13]): 65.3%; viability at 10 µM (DLD-1 [14]): 30.8%; viability at 1 µM (DLD-1 [15]): 38.6%; viability at 25 µM (DLD-1 [16]): 63.7%; viability at 10 µM (DLD-1 [17]): 69.1%; viability at 1 µM (DLD-1 [18]): 82.1%; Drug metabolism [19]: 6 µM; Drug metabolism [20]: 17 µM; Activity (HeLa [21]): Dose-dependent effect; viability at 25 µM (DLD-1 [22]): 12.5%
O=C(OCc1ccc([N+](=O)[O-])cc1)c1ccccc1 | Stable | 1.1 | 68 | Stable |  |  |  | viability at 100 µM (DLD-1 [23]): 50.5%; viability at 50 µM (DLD-1 [24]): 85.5%; viability at 100 µM (DLD-1 [25]): 84.5%; viability at 50 µM (DLD-1 [26]): 89.2%; viability at 25 µM (DLD-1 [27]): 98.3%; viability at 25 µM (DLD-1 [28]): 93.4%

Further lines, with some results ahead:

Stability [3] | Drug metabolism [4] [µM] | Stability [5] [%] | Stability [6] | t1/2 [7] [s] | Structure (SMILES) | viability at 75 µM (DLD-1 [1]) [%] | viability at 75 µM (DLD-1 [2]) [%] | further results
 |  |  |  | 24 | CN(C)/[N+]([O-])=N/[O-].[Na+] |  |  | 
 |  |  |  | 120 | CCN(CC)/[N+]([O-])=N/[O-].[Na+] |  |  | 
Stable | 13.6 | 60 | Stable |  | CN(C)/[N+]([O-])=N/OCc1ccc([N+](=O)[O-])cc1 | 32.2 | 74.7 | 
Stable | 6.8 | 60 | Stable |  | CCN(CC)/[N+]([O-])=N/OCc1ccc([N+](=O)[O-])cc1 | 27.5 | 79.2 | 
 |  |  |  | 2 | [Na+].[O-]/N=[N+](\[O-])N1CCCC1 |  |  | 
